ChEMBL document CHEMBL5653631, “A Potent and Selective ULK1 Inhibitor Suppresses Autophagy and Sensitizes Cancer Cells to Nutrient Stress” (iScience, 2018)

Assays:
[1] = target: Myosin light chain kinase, smooth muscle (Homo sapiens) (UniProt Q15746); test: Inhibition of human recombinant smMLCK at 500 nM related to control ULK1
[2] = target: Serine/threonine-protein kinase WNK3 (Homo sapiens) (UniProt Q9BYP7); test: Inhibition of human recombinant Wnk3 at 500 nM related to control ULK1
[3] = target: RAC-alpha serine/threonine-protein kinase (Homo sapiens) (UniProt P31749); test: Inhibition of human recombinant AKT1 at 500 nM in presence of ATP by radiometric assay relative to control
Procedure, shortened: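 Panel of 327 recombinant human kinases in radiometric activity assays, each screened in duplicate at a single inhibitor concentration; percent activity remaining relative to vehicle control, percent inhibition taken as 100 minus activity remaining.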

[4] = target: Tyrosine-protein kinase Lyn (Homo sapiens) (UniProt P07948); test: Inhibition of human recombinant LYN at 500 nM in presence of ATP by radiometric assay relative to control
[5] = target: Homeodomain-interacting protein kinase 1 (Homo sapiens) (UniProt Q86Z02); test: Inhibition of human recombinant HIPK1 at 500 nM in presence of ATP by radiometric assay relative to control
Chain of Homeodomain-interacting protein kinase 1 (Homo sapiens) (Q86Z02 whole entry, looked up): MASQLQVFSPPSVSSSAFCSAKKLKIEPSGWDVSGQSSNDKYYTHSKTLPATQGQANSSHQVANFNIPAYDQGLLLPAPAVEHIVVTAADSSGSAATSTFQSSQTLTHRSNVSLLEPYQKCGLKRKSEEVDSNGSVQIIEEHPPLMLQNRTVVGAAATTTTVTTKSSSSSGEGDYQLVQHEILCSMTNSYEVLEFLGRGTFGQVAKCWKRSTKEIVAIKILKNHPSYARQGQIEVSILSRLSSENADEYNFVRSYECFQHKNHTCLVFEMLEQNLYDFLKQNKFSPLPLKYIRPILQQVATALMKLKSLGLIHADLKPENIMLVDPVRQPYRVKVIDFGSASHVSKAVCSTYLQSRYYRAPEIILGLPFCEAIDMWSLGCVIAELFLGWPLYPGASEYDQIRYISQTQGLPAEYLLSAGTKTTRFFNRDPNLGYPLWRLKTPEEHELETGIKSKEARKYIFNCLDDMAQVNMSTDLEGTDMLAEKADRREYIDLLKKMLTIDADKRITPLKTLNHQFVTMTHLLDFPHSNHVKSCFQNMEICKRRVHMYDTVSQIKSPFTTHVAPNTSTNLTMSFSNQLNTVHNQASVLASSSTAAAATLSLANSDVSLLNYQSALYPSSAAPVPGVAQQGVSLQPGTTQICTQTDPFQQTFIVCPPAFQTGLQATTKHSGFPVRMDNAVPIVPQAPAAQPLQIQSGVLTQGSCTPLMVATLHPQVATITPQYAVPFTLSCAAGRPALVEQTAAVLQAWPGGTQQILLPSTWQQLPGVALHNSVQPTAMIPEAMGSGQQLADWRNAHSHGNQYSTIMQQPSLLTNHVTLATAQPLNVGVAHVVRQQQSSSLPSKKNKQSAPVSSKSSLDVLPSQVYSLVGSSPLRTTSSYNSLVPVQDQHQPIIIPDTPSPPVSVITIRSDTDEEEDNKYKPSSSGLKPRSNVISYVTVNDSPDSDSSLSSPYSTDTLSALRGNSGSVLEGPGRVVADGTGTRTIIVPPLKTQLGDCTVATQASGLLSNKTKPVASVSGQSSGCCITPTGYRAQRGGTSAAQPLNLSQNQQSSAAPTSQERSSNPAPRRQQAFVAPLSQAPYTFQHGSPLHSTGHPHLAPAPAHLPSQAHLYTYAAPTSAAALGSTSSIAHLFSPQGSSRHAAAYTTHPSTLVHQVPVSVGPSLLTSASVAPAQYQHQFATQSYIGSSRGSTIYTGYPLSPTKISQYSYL

[6] = target: Serine/threonine-protein kinase PLK3 (Homo sapiens) (UniProt Q9H4B4); test: Inhibition of human recombinant PLK3 at 500 nM related to control ULK1
[7] = target: Serine/threonine-protein kinase WNK1 (Homo sapiens) (UniProt Q9H4A3); test: Inhibition of human recombinant Wnk1 at 500 nM related to control ULK1
[8] = target: Proto-oncogene tyrosine-protein kinase ROS (Homo sapiens) (UniProt P08922); test: Inhibition of human recombinant ROS at 15 nM in presence of ATP by radiometric assay relative to control
[9] = target: T1, Homeodomain-interacting protein kinase 4 (Homo sapiens) (UniProt Q8NE63); test: Inhibition of human recombinant HIPK4 at 15 nM related to control ULK1
T1 sequence (whole entry): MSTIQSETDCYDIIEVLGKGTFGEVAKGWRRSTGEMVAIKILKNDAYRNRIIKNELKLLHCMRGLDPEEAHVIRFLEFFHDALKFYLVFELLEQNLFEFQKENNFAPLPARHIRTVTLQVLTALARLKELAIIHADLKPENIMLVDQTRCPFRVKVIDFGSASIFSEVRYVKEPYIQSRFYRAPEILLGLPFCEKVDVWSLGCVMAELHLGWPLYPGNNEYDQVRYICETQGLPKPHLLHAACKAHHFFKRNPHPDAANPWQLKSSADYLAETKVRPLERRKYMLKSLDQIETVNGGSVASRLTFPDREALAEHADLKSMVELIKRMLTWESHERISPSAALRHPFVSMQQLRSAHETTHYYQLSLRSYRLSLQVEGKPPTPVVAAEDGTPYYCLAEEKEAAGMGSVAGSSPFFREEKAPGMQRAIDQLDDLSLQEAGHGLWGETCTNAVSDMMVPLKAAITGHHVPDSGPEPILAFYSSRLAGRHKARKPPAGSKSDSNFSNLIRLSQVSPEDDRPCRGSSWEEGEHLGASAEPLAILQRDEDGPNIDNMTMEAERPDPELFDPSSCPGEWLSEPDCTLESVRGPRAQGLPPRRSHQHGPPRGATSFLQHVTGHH

[10] = target: T2, Ephrin type-B receptor 1 (Homo sapiens) (UniProt P54762); test: Inhibition of human recombinant EphB1 at 15 nM in presence of ATP by radiometric assay relative to control
T2 sequence (whole entry): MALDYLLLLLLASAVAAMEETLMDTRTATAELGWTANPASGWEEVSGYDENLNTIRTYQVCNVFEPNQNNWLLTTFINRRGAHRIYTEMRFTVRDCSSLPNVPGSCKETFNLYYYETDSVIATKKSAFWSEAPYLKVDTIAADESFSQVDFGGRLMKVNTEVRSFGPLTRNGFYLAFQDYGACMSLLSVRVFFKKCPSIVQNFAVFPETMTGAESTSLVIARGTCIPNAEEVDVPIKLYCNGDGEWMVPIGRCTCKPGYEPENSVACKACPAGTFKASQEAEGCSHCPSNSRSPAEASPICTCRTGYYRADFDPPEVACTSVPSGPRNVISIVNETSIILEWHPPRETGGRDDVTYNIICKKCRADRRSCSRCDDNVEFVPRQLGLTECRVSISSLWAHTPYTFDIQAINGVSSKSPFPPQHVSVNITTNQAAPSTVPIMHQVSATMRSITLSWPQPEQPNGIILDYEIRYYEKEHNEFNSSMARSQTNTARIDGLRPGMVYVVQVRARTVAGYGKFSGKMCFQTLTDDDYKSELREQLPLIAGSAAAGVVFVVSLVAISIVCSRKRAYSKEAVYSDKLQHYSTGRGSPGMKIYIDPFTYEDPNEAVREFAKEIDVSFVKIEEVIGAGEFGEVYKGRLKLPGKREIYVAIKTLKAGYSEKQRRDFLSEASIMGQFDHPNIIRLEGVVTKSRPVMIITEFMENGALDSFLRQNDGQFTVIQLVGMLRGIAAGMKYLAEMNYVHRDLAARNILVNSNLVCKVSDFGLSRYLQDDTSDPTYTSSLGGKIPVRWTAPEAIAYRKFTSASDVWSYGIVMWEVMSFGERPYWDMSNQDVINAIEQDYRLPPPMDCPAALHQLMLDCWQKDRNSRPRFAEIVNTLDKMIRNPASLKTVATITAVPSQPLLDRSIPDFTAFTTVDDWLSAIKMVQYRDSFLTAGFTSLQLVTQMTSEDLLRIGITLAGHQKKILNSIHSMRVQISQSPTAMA

[11] = target: Insulin receptor-related protein (Homo sapiens) (UniProt P14616); test: Inhibition of human recombinant IRR at 15 nM related to control ULK1
Chain of Insulin receptor-related protein (Homo sapiens) (P14616 27-742 limits assumed): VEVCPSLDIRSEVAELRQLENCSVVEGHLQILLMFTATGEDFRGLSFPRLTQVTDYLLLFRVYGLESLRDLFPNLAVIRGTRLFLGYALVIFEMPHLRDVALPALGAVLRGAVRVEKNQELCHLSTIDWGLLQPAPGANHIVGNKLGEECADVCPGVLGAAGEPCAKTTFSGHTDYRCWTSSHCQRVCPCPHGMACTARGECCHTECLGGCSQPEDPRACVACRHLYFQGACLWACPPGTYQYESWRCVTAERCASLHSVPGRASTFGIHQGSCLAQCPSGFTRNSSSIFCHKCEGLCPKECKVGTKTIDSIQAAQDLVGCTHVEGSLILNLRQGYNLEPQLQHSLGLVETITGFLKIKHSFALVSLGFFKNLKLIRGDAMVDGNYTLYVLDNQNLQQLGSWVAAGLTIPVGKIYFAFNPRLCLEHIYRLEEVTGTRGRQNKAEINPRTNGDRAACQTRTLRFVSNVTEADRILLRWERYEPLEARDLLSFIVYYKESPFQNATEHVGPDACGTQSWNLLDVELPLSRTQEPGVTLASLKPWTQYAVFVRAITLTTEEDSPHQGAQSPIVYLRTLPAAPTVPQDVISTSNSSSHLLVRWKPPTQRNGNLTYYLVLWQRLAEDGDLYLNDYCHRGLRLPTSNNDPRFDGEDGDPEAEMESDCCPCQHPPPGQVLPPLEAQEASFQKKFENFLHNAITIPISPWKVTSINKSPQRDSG
Chain of Insulin receptor-related protein (Homo sapiens) (P14616 747-1297 limits assumed): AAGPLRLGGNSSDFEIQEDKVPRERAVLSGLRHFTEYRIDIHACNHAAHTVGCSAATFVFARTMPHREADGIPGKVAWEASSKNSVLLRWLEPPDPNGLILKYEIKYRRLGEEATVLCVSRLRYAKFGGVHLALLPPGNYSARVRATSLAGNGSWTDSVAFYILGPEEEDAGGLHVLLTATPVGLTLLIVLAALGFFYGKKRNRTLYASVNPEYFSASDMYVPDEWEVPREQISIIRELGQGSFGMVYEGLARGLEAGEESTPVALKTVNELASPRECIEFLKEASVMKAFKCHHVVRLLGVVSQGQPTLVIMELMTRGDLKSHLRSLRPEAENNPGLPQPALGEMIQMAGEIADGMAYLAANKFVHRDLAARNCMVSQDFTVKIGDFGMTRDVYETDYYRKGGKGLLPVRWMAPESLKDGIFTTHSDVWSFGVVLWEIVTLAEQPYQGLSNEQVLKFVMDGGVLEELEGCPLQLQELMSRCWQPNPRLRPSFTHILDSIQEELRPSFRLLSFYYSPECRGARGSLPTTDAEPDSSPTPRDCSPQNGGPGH

[12] = target: Calcium/calmodulin-dependent protein kinase type 1D (Homo sapiens) (UniProt Q8IU85); test: Inhibition of human recombinant CaMK1d at 15 nM related to control ULK1
[13] = target: Focal adhesion kinase 1 (Homo sapiens) (UniProt Q05397); test: Inhibition of human recombinant FAK at 15 nM in presence of ATP by radiometric assay relative to control
Chain of Focal adhesion kinase 1 (Homo sapiens) (Q05397 2-1052 limits assumed): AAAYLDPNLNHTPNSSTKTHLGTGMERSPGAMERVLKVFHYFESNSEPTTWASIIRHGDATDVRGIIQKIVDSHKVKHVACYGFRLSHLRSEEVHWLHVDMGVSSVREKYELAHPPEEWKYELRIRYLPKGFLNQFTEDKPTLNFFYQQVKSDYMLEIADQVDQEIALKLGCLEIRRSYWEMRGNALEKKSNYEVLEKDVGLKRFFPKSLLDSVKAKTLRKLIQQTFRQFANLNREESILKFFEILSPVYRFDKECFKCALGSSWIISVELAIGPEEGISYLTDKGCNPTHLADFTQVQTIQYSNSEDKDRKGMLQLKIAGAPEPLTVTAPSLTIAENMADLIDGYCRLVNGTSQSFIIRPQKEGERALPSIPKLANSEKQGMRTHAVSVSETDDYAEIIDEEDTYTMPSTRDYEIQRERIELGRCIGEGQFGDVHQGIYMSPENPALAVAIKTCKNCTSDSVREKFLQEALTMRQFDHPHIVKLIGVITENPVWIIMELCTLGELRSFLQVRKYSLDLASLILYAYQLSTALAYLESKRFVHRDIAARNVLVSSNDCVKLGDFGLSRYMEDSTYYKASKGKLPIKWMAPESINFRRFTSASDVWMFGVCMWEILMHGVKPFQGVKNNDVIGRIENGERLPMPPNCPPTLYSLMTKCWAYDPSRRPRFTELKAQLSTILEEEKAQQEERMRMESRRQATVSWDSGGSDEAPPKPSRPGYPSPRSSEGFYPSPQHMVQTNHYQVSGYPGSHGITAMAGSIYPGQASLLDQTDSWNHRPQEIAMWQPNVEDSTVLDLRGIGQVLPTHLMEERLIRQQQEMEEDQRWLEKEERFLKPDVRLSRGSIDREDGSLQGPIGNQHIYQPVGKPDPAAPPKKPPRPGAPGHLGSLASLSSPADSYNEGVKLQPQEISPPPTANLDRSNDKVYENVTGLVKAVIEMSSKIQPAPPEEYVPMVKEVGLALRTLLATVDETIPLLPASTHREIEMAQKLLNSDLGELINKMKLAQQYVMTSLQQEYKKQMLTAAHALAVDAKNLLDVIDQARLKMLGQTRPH

[14] = target: Serine/threonine-protein kinase B-raf (Homo sapiens) (UniProt P15056); test: Inhibition of human recombinant BRAF at 15 nM related to control ULK1
[15] = target: Serine/threonine-protein kinase Chk2 (Homo sapiens) (UniProt O96017); test: Inhibition of human recombinant CHK2 at 40 nM in presence of ATP by radiometric assay relative to control
Chain of Serine/threonine-protein kinase Chk2 (Homo sapiens) (O96017 whole entry): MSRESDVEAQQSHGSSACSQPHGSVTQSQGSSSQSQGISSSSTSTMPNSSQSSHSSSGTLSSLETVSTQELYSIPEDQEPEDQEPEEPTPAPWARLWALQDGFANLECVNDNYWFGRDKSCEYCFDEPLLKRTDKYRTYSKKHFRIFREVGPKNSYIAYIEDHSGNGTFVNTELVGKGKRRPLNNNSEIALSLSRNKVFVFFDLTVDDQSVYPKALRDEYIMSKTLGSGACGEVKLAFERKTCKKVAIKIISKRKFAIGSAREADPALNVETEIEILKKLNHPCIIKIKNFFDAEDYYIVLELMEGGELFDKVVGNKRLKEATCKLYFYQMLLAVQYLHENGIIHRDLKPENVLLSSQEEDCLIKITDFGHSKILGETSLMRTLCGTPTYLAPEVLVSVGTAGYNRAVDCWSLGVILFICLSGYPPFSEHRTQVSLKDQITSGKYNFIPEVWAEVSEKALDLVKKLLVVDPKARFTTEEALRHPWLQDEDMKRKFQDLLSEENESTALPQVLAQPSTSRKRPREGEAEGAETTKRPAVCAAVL

[16] = target: Serine/threonine-protein kinase 10 (Homo sapiens) (UniProt O94804); test: Inhibition of human recombinant LOK at 40 nM related to control ULK1
Chain of Serine/threonine-protein kinase 10 (Homo sapiens) (O94804 whole entry, looked up): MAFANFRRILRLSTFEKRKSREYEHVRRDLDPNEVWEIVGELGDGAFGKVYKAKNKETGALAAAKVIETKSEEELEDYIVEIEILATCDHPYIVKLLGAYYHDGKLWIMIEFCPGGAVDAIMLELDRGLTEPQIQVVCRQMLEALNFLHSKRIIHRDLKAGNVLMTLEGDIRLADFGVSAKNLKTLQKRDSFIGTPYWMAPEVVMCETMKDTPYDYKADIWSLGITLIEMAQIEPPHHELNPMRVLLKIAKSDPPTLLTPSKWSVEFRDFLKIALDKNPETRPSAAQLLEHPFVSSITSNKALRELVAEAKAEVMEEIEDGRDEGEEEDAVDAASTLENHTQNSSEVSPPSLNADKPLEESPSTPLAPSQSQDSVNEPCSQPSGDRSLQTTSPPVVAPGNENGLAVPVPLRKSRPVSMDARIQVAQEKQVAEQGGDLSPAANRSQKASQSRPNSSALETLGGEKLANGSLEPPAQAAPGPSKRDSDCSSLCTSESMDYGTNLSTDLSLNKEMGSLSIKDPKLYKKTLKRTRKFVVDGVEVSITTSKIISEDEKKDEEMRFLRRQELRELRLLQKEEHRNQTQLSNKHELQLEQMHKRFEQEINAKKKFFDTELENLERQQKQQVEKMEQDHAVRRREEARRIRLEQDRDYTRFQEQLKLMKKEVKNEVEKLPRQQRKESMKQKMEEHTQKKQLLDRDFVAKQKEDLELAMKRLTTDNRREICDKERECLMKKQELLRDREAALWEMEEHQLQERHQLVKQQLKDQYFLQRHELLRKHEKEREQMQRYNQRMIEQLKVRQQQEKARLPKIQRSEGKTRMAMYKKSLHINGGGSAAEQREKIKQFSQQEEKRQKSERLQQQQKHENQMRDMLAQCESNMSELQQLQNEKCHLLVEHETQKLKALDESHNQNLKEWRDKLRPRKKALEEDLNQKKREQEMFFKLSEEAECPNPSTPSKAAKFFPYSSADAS

CNC(=O)c1ccccc1Oc1nc(Nc2cc(OC)c(OC)c(OC)c2)ncc1Br was tested. Which fold change (FC) [1] did it give?
Its fold change (FC) is 0.07.

What about the fold change (FC) [2] of the same compound?
Its fold change (FC) is 0.08.

And the inhibition [3]?
The inhibition was 0%.

And the inhibition [4]?
Its inhibition is 30%.

What about the inhibition [5] of the same compound?
The inhibition was 3%.

What about the fold change (FC) [6] of the same compound?
Its fold change (FC) is 0.

And the fold change (FC) [7]?
Its fold change (FC) is 0.

What does the source list for CC(C)[C@H](NC(=O)c1cc(-c2cnn3cc(-c4ccc(OCCN5CCCCC5)cc4)cnc23)cs1)C(F)(F)F?
inhibition [8]: 0%; fold change (FC) [9]: 0; inhibition [10]: 12%; fold change (FC) [11]: 0.02; fold change (FC) [12]: 0; inhibition [13]: 0%; fold change (FC) [14]: 0.13

With O=C(N[C@@H](C1CC1)C(F)(F)F)c1cc(-c2cnn3cc(-c4ccc(F)cc4)cnc23)cs1 as the compound, how does the inhibition [15] read?
Its inhibition is 0%.

And the fold change (FC) [16]?
The fold change (FC) was 0.
